We go through three compounds from ChEMBL document CHEMBL3632537, “Chalcones from Angelica keiskei: Evaluation of Their Heat Shock Protein Inducing Activities” (J Nat Prod, 2015).

Data set [1] deals with L132 (Homo sapiens). The data set can be described thus: Upregulation of HSP27 protein expression in human L132 cells by Western blot analysis.
A further data set concerns NCI-H460. The data set can be described thus: Induction of hsp25 promoter activity in human NCI-H460 cells at 10 uM measured at 5 hrs by luciferase reporter gene assay relative to control. The class given is functional. Summed up:
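NCI-H460 human lung cancer cells carrying a luciferase reporter driven by the murine hsp25 promoter. Cells were plated at 1 × 10⁵ per well, grown 24 h, then exposed to 10 μM compound and harvested 5 h later. Lysate luciferase was normalized to β-galactosidase and expressed as fold induction over untreated control. Values are mean ± SD of three independent experiments.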

For data set [2], the system named is L132 (Homo sapiens). The data set can be described thus: Upregulation of HSP70 mRNA expression in human L132 cells by RT-PCR analysis.
Data set [3] relates to L132 (Homo sapiens). The data set is described as follows: Upregulation of HSP70 protein expression in human L132 cells by Western blot analysis.
Data set [4] relates to L132 (Homo sapiens). The data set can be described thus: Upregulation of HSP27 mRNA expression in human L132 cells by RT-PCR analysis.
The subject of data set [5] is L132 (Homo sapiens). The data set can be described thus: Upregulation of HSF1 protein expression in human L132 cells by Western blot analysis. A general note: A western blot detects proteins with antibodies after separation by electrophoresis.
Data set [6] has as its system L132 (Homo sapiens). The data set can be described thus: Upregulation of HSF1 mRNA expression in human L132 cells by RT-PCR analysis.
Data set [7] is described as follows: Cytotoxicity against human L-132 cells assessed as cell viability at 1 to 8 uM after 12 hrs by MTT assay. The class given is cell-based. Particulars: l132, 12 h. Summed up:
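L132 human lung fibroblasts exposed 12 h to 1, 2, 4 or 8 μM; medium swapped for MTT 0.5 mg/mL in PBS, 3 h at 37 °C, formazan dissolved in DMSO, absorbance at 540 nm converted to cell number via calibration curve; viability as ratio to DMSO no-treatment control; mean ± SD of three independent experiments, Student's t test vs untreated.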
(In general: Tetrazolium assays rely on reduction of a dye to a coloured formazan, in cell work by metabolically active cells.)

The subject of data set [8] is L132 (Homo sapiens). The data set is described as follows: Upregulation of HSP27 mRNA expression in human L132 cells at 2 uM measured at 3 hrs by RT-PCR analysis relative to control.
Data set [9] relates to L132 (Homo sapiens). The data set can be described thus: Upregulation of HSP27 protein expression in human L132 cells at 2 uM measured at 6 hrs by Western blot analysis relative to control.
Data set [10] deals with L132 (Homo sapiens). The data set can be described thus: Upregulation of HSP70 protein expression in human L132 cells at 2 uM measured at 6 hrs by Western blot analysis relative to control.
In data set [11] the test system is L132 (Homo sapiens). The data set can be described thus: Upregulation of HSP70 mRNA expression in human L132 cells at 2 uM measured at 3 hrs by RT-PCR analysis relative to control.
Data set [12] deals with L132 (Homo sapiens). The data set is described as follows: Upregulation of HSF1 protein expression in human L132 cells at 2 uM measured at 6 hrs by Western blot analysis relative to control.

Structures are written as SMILES. The source made the active and inactive calls. The rule behind the calls is not given here.

In the case of `COC(C)(C)/C=C/C/C(C)=C/Cc1c(O)ccc(C(=O)/C=C/c2ccc(O)cc2)c1O`, the outcome with L132 (Homo sapiens) [1], in the data set on L132 (Homo sapiens) [2], in the data set on L132 (Homo sapiens) [3], with L132 (Homo sapiens) [4], in the data set on L132 (Homo sapiens) [5] and in the data set on L132 (Homo sapiens) [6] was inactive. Besides, in the data set with NCI-H460, the “fold change (FC)” value came out at 21.9.

Take `CC1=C(O)C(=O)C=C2C1=CC=C1[C@@]2(C)CC[C@@]2(C)[C@@H]3C[C@](C)(C(=O)O)CC[C@]3(C)CC[C@]12C` [CELASTROL]: in [7], the Activity result was “Toxic”.

Take `C=C(CCC=C(C)C)C(O)Cc1c(O)ccc(C(=O)/C=C/c2ccc(O)cc2)c1O` (racemic): the “fold change (FC)” value was 1.5 in the data set with L132 (Homo sapiens) [8]; 29.2 in the data set on NCI-H460; 4.6 in the data set on L132 (Homo sapiens) [9]; 1.5 in the data set on L132 (Homo sapiens) [10]; 5 in the data set with L132 (Homo sapiens) [11]; 4.3 with L132 (Homo sapiens) [12]. In addition, the Activity entry in data set [7] is “Non-toxic”.
